Experimental data from ChEMBL document CHEMBL3351323, “Exploitation of cholane scaffold for the discovery of potent and selective farnesoid X receptor (FXR) and G-protein coupled bile acid receptor 1 (GP-BAR1) ligands” (J Med Chem, 2014).
Activity calls are given as the source filed them. No cut-off for these calls is given here.

Assays:
[1] = biological target: Liver X receptor (Homo sapiens) (UniProt Q13133+P55055); assay: Agonist activity at LXR (unknown origin) in human HepG2 cells assessed as receptor transactivation at 10 uM incubated for 18 hrs by Gal4 luciferase reporter gene assay; type: cell-based
Outline: (§1)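 HepG2 cells transfected with a GAL4-UAS luciferase reporter, Renilla vector and GAL4 DNA-binding domain fusions of the GR, LXR or PPARγ ligand-binding domain; 48 h later stimulated 18 h at 10 μM beside the matching reference agonist (dexamethasone, GW3965, rosiglitazone). Three experiments, mean ± SE.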

[2] = biological target: T1, Nuclear receptor subfamily 1 group I member 2 (Homo sapiens, UniProt O75469); assay: Agonist activity at PXR (unknown origin) in human HepG2 cells co-transfcted with RXR assessed as receptor transactivation at 10 uM incubated for 18 hrs by CYP3A4 promoter-TKLuc luciferase reporter gene assay; settings: hepg2, 18 h
T1 sequence (O75469 whole entry): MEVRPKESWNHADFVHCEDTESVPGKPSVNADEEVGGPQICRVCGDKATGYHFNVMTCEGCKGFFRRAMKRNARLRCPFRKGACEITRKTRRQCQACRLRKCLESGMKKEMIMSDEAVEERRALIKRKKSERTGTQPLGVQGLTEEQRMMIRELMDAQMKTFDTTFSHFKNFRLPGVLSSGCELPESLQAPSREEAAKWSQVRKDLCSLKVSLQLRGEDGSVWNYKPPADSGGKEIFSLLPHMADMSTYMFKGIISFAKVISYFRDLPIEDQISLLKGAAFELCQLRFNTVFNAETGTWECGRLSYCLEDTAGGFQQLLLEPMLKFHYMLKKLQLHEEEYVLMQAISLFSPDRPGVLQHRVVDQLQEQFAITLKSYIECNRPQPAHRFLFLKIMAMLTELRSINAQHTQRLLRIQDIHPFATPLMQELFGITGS

[3] = biological target: T2, Peroxisome proliferator-activated receptor gamma (Homo sapiens) (UniProt P37231); assay: Agonist activity at PPARgamma (unknown origin) in human HepG2 cells assessed as receptor transactivation at 10 uM incubated for 18 hrs by Gal4 luciferase reporter gene assay; type: cell-based; outline: as §1
T2 sequence (whole entry): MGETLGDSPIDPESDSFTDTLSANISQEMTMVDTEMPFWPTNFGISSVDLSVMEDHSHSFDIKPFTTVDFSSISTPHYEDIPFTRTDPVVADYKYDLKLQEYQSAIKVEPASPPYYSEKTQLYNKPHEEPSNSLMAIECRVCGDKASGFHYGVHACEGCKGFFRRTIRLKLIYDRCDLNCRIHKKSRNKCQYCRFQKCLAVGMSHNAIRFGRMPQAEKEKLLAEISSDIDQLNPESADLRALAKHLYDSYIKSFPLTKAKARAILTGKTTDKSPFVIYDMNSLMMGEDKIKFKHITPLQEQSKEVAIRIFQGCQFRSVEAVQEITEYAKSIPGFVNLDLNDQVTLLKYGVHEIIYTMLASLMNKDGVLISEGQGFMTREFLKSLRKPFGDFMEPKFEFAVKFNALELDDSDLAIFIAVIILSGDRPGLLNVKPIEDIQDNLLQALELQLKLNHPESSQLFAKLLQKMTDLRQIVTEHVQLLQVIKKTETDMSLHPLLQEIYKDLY

[4] = biological target: T3, Bile acid receptor (Homo sapiens) (UniProt Q96RI1); assay: Agonist activity at FXR in human HepG2 cells assessed as increase in SHP mRNA expression at 10 uM by RT-PCR method; type: cell-based
T3 sequence (whole entry): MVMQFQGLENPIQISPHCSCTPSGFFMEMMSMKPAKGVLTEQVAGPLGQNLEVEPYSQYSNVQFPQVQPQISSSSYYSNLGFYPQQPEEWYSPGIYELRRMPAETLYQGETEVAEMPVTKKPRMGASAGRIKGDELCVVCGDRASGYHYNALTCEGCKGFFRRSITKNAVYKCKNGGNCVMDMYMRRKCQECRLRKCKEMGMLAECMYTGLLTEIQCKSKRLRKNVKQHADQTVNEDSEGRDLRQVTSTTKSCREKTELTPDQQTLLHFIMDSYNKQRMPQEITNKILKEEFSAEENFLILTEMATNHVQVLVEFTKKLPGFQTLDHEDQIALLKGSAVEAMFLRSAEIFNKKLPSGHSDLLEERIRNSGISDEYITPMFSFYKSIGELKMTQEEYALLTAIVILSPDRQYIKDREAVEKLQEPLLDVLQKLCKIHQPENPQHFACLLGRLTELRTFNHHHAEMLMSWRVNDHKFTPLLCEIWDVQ
Outline: (§2)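 HepG2 cells treated at 10 μM. TRIzol RNA was DNase-treated and reverse transcribed with random primers, then SYBR real-time PCR run in triplicate (40 cycles, 95 °C/60 °C). Values normalized to GAPDH and expressed relative to untreated cells set to 1.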

[5] = biological target: T4, G-protein coupled bile acid receptor 1 (Homo sapiens, UniProt Q8TDU6); assay: Agonist activity at GP-BAR1 (unknown origin) in human HEK293 cells assessed as receptor transactivation at 100 nM to 50 uM […] by CRE-driven luciferase reporter gene assay; type: functional, cell-based
T4 sequence (Q8TDU6 whole entry): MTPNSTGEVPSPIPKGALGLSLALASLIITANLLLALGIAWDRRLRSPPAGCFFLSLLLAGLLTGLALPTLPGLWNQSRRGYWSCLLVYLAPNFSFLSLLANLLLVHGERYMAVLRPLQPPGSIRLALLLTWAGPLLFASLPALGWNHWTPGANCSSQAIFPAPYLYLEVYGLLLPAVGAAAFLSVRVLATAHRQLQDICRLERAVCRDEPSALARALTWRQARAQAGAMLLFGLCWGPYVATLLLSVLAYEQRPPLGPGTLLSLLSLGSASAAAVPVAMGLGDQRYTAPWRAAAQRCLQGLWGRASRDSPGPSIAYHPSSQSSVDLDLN

[6] = biological target: T5, Glucocorticoid receptor (Homo sapiens) (UniProt P04150); assay: Agonist activity at GCR (unknown origin) in human HepG2 cells assessed as receptor transactivation at 10 uM incubated for 18 hrs by Gal4 luciferase reporter gene assay; type: cell-based; outline: as §1
T5 sequence (whole entry): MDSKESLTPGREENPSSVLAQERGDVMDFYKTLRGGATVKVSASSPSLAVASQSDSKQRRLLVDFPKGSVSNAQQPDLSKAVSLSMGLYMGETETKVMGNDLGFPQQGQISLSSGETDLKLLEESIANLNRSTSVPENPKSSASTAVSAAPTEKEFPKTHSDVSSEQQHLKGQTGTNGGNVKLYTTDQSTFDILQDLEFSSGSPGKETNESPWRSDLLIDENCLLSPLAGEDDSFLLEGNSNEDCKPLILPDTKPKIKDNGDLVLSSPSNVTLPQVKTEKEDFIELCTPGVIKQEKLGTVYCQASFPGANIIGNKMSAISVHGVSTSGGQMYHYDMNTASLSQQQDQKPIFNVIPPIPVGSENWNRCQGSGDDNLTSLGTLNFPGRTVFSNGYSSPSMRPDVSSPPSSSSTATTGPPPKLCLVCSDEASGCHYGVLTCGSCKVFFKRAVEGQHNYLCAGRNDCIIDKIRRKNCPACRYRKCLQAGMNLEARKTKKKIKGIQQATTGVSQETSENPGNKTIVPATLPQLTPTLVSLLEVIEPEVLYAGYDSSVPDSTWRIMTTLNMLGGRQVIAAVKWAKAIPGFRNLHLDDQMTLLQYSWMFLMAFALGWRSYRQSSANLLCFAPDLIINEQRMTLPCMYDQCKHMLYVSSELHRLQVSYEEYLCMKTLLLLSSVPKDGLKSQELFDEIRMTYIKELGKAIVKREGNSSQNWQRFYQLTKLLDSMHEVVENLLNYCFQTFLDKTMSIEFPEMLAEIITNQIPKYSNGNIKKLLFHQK

[7] = biological target: T3, Bile acid receptor (Homo sapiens); assay: Agonist activity at FXR in human HepG2 cells assessed as increase in BSEP mRNA expression at 10 uM by RT-PCR method; type: cell-based; outline: as §2
[8] = biological target: T6, Bile acid receptor (Homo sapiens, UniProt Q96RI1); assay: Agonist activity at FXR (unknown origin) expressed in human HepG2 cells assessed as receptor transactivation at 100 nM to 50 uM […] by FXR response element driven HSP27-TK-luciferase reporter gene assay; type: cell-based
T6 sequence (Q96RI1 whole entry): T3 sequence (whole entry)

[9] = biological target: T7, G-protein coupled bile acid receptor 1 (Mus musculus) (UniProt Q80SS6); assay: Agonist activity at GP-BAR1 in mouse GLUTag cells assessed as increase in pro-glucagon mRNA expression at 10 uM by RT-PCR method; type: cell-based
T7 sequence (whole entry): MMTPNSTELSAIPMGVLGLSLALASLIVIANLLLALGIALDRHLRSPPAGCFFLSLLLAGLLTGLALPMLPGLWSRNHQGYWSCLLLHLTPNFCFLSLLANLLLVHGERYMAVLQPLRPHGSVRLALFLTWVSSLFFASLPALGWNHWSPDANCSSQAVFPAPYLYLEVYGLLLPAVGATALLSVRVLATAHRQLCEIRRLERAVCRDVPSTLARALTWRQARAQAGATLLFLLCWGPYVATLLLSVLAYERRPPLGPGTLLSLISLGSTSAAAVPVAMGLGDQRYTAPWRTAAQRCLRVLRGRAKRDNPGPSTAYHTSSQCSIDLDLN
Outline: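 Murine GLUTag enteroendocrine cells (D-MEM, 10% FBS) treated at 10 μM. Pro-glucagon mRNA measured by SYBR real-time PCR in triplicate, normalized to GAPDH and expressed relative to untreated cells set to 1.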

[10] = biological target: T3, Bile acid receptor (Homo sapiens); assay: Agonist activity at FXR in human HepG2 cells assessed as increase in OSTalpha mRNA expression at 10 uM by RT-PCR method; type: cell-based; outline: as §2
[11] = biological target: T8, G-protein coupled bile acid receptor 1 (Homo sapiens) (UniProt Q8TDU6); assay: Agonist activity at GP-BAR1 in human THP1 cells assessed as increase in cAMP level at 10 uM by enzyme immunoassay; type: functional, cell-based; settings: THP-1
T8 sequence (whole entry): T4 sequence (Q8TDU6 whole entry)
Outline: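 THP-1 monocytes serum-starved overnight, then stimulated 30 min at 10 μM, with forskolin 10 μM as reference. cAMP measured by direct cAMP enzyme immunoassay. Three experiments, mean ± SE.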

With `C[C@H](CCCOS(=O)(=O)[O-])[C@H]1CC[C@H]2[C@@H]3[C@H](O)C[C@@H]4CCCC[C@]4(C)[C@H]3CC[C@]12C.[Na+]` the Activity [1] was “inactive”, the Activity [2] was “Active” and the Activity [3] was “inactive”. The Activity [4] was “Active”, the EC50 ([5]; hek293) was “Not Active” and the Activity [6] was “inactive”. The Activity [7] was “Active”, the EC50 ([8]; read-out: EC50) was 9 µM and the Activity [9] was “inactive”. For the same compound, the Activity [10] was “Active”.

In the case of `CC[C@@H]1[C@H](O)[C@@H]2[C@H](CC[C@]3(C)[C@@H]([C@H](C)CCCO)CC[C@@H]23)[C@@]2(C)CC[C@@H](O)C[C@@H]12`, the Activity [1] is reported as “inactive”, the Activity [2] is reported as “Active” and the Activity [3] is reported as “inactive”. The EC50 ([5]; read-out: EC50) was 1.03 µM, the Activity [6] was “inactive” and the Activity [11] was “Active”. For the same compound, the EC50 ([8]; hepg2) was “Not Active” and the Activity [9] was “Active”.

`CC[C@H]1[C@@H](O)[C@@H]2[C@H](CC[C@]3(C)[C@@H]([C@H](C)CCO)CC[C@@H]23)[C@@]2(C)CC[C@@H](O)C[C@@H]12` was tested, and the Activity [1] was “inactive”, the Activity [2] was “Active” and the Activity [3] was “inactive”. For the same compound, the Activity [4] was “Active”, the Activity [6] was “inactive” and the Activity [7] was “Active”. The Activity [11] was “Active”, the Activity [9] was “Active” and the Activity [10] was “Active”.
